# Bioassay records as filed in PubChem.
# Rows were chosen to be rich in hits. Some 1.9% of all compounds tested hit in one or more screens of this group.
# DDE Tn6 FP inh: DD(E)-Tn6 binding inhibition, primary FP screen. P02675. Fibrin DD(E) TRITC-Tn6 fluorescence polarization displacement. inhibition, % at 8.3 µM. 370,000 compounds, 0.21% hits. AID 720509;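 active = inhibition above a per-campaign cutoff: mean of compounds within control limits plus 3 SD, cut at about 15% in these data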;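 also: 0% = median of all compound wells on the plate and 100% = blocking peptide control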
# Target sequence (P02675 whole entry, looked up): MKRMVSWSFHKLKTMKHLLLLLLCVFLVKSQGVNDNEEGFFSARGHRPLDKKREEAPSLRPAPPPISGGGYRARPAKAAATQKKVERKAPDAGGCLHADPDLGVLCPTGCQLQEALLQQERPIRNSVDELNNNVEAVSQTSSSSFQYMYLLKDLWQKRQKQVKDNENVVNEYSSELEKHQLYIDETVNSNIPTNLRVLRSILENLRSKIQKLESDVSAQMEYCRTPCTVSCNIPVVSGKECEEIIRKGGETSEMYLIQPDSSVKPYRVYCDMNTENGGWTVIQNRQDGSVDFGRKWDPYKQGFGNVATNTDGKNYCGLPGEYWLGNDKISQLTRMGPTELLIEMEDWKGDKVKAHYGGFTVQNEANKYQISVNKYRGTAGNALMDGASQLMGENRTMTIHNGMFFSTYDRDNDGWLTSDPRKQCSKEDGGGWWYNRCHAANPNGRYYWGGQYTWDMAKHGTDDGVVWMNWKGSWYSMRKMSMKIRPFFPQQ
# LEDGF integ inh: blocks HIV-1 LEDGF/p75-dependent DNA integration; AID 743269; TR-FRET IN-LEDGF/p75 DNA integration, Eu/Cy5; inhibition, % at 3.7 µM; 370,000 compounds, 0.64% hits;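 active = inhibition above the screen-wide mean plus 3 SD, cut at about 13% in these data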;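 also: signal is the Cy5 over europium emission ratio at 671 and 618 nm; 0% = plate median of compound wells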
# UHRF1 binding: human UHRF1 methylated DNA binding inhibitors. Q96T88. UHRF1 binding to methylated oligo, TR-FRET. inhibition, % at 4.4 µM. 370,000 compounds, 0.75% hits;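 also: UHRF1 SRA domain binding a hemimethylated CpG hairpin DNA probe; 0% = median of test compound wells and 100% = reference inhibitor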
# MBD2 inh: MBD2-methylated oligo binding inhibition | inhibition, % at 4.4 µM | 370,000 compounds, 0.31% hits | AID 686964 | TR-FRET, MBD2 binding to methylated oligonucleotide | Q9UBB5; in the data active = inhibition above about 13%
# TDP2 inh: TDP2 (human) inhibition, absorbance primary screen; O95551; recombinant TDP2, T5PNP hydrolysis, p-nitrophenol absorbance 415 nm; inhibition, % at 12.8 µM; 370,000 compounds, 0.34% hits;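 active = inhibition above the mean of all tested compounds plus 3 SD, set per campaign, cut at about 25% in these data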;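 also: 0% = DMSO with enzyme and 100% = buffer with substrate but no TDP2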
#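 Assay system: Recombinant human TDP2 | Quantity: 120 nM TDP2 per well | Incubation: 2 h at 37 °C | Signal: Epi absorbance | Evaluation: Percent inhibition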
# Tn7 DDE FP: inhibitors of Tn7 peptide binding to human fibrin DD(E); P02675; FP displacement of FITC-Tn7 peptide from fibrin DD(E); 0% = median of compound wells per plate; inhibition, % at 8.3 µM; 370,000 compounds, 0.13% hits; AID 720508;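 active = inhibition above the mean of compounds falling within the control limits plus 3 SD of them, cut at about 14% in these data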;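 also: 0% = plate median of compound wells and 100% = 10 µM Aha-Tn7 peptide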
#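 Assay system: Human clot-derived fibrin DD(E) complex | Buffer or medium: Tris/NaCl/CaCl2 buffer, pH 7.8 | Repeats: One replicate per compound | Benchmarks: Aha-Tn7 high control | Measure: % inhibition scaled between sample-field median and high-control FP | Schedule: 10 min plus 3 h, room temperature | Signal: Fluorescence polarization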
# UHRF1 ctr MBD2: counter-screen for MBD2 inhibitors: human UHRF1 methylated DNA binding inhibitors | AID 720530 | UHRF1 binding to methylated oligonucleotide, TR-FRET | 1,000 compounds, 25% hits | inhibition, % at 4.4 µM | shares compounds with MBD2 inh;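 also: UHRF1 SRA domain binding a labeled hemimethylated CpG hairpin DNA; 0% = vehicle only and 100% = reference inhibitor with vehicle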
# MBD2 confirm: confirmation of human MBD2-DBD methylated oligonucleotide binding inhibitors. shares compounds with MBD2 inh. TR-FRET MBD2-DBD binding to methylated oligonucleotide. inhibition, % at 4.4 µM. 1,000 compounds, 26% hits. AID 720531; in the data active = inhibition above about 14%
# Active calls of the source: *; . = no result given. Rule as the data show it, unless noted: active = inhibition above about 21%; inactive = the rest.
SMILES,DDE Tn6 FP inh,LEDGF integ inh,UHRF1 binding,MBD2 inh,TDP2 inh,Tn7 DDE FP,UHRF1 ctr MBD2,MBD2 confirm
COc1ccccc1NC(=O)CSCc1cc(=O)n2ccsc2n1,-3,0,0,0,-3,-2,.,.
COc1ccc2cc(C(=O)NCc3ccco3)c(=O)oc2c1,2,3,-12,0,-6,5,.,.
CC(Sc1nnc(CN2CCCC2)n1Cc1ccccc1)C(=O)Nc1ccccc1 (centres undefined),0,-8,2,34*,7,5,7,2
COC(=O)[C@]12C[C@H](CC(=O)NCC3CCCCC3)C(=O)N(CCC3=CCCCC3)C1=C[C@H](COCc1ccccc1)O[C@@H]2C,0,-3,-1,-3,-1,1,.,.
O=C(Nc1ccccc1-c1ccccc1)c1ccco1,-6,-1,-3,-6,-6,9,.,.
C=CCn1c(SCC(=O)OC(C)C)nnc1-c1ccc(C)cc1,1,2,0,14*,4,-4,8,4
O=C(Nc1cccc([N+](=O)[O-])c1)c1cccc(C(=O)Nc2cccc([N+](=O)[O-])c2)c1,2,3,0,1,-8,-4,.,.
COc1cccc(-n2c(=O)c3c(C)c(C(=O)N(C)C)sc3n(CC(=O)NCC3CCCO3)c2=O)c1 (centres undefined),-2,-8,-2,16*,-12,2,8,4
COc1ccc(OC)c2nc3c(C(=O)NCCN(C)C)cccc3nc12,-8,2,56*,53*,6,-5,71*,63*
COC(=O)[C@]12C[C@H](CC(=O)N3CCOCC3)C(=O)N(Cc3ccccc3)C1=C[C@H](C(C)C)O[C@@H]2C1CC1,-1,0,0,-1,6,-3,.,.
Cc1ccc(C2NC(=S)NC3=C2C(=O)CCC3)cc1 (centres undefined),-9,-3,24*,14*,2,6,1,2
COc1cc(NC(=O)c2cc(C)on2)c(OC)cc1Cl,3,-1,-4,6,-6,3,.,.
COc1cc2c(cc1NC(=O)COC(=O)Cn1cnc3ccccc31)oc1ccccc12,0,-2,-4,19*,3,3,3,3
CCSc1nc(O)c(Cc2ccccc2)c(=O)[nH]1,0,-1,14,13*,0,-2,4,6
Cc1ccc(S(=O)(=O)N2CCOCC2)cc1NC(=O)Cn1c(=O)ccn(Cc2ccccc2)c1=O,2,1,-3,14*,9,3,7,1
Cc1ccc(NC(=O)c2cc3ccccc3oc2=N)cc1,3,5,2,-2,-25,2,.,.
COc1ccc(-n2nnnc2-c2ccc(S(C)(=O)=O)cc2Cl)cc1,2,5,24*,13*,8,10,1,5
O=C(c1ccc2c(c1)C(=O)N(CCCO)C2=O)c1ccc2c(c1)C(=O)N(CCCO)C2=O,-9,2,1,0,-3,-4,.,.
COc1ccc(C(=O)c2cc3c(cc2[N+](=O)[O-])OCCO3)cc1,1,-2,-1,4,1,-6,.,.
COc1ccc2cc([C@H](C)C(=O)OCc3cn(CC(=O)c4ccc(O)cc4)nn3)ccc2c1,1,10,18,15*,2,0,13,11
CCOC(=O)CC[C@H]1CC[C@]2(CCCN(S(C)(=O)=O)C2)O1,-1,6,-2,-1,5,7,.,.
Cc1ccc([C@@H]2C[C@H]3[C@@H](CN2S(=O)(=O)c2ccc(C)cc2)C(=O)C[C@@H](c2ccccc2F)N3S(=O)(=O)c2ccc(C)cc2)cc1,2,5,27*,15*,-5,-1,3,3
Cc1cc(C)n2nc(-c3ccc(F)cc3)cc2n1,1,-4,-1,28*,9,1,7,3
Fc1ccc(-c2cc(-c3nnc4sc(-c5ccco5)nn34)[nH]n2)cc1,10,0,-6,0,-5,-6,.,.
CCCCCCOC(=O)Cc1c(C)nc(-c2ccccc2)[nH]c1=O,-2,-4,15,13*,5,1,3,2
SMILES,DDE Tn6 FP inh,LEDGF integ inh,UHRF1 binding,MBD2 inh,TDP2 inh,Tn7 DDE FP,UHRF1 ctr MBD2,MBD2 confirm
CCN(C[C@H]1N[C@@](C)(C(=O)OC)[C@H]2C(=O)N(C)C(=O)[C@@H]12)C(=O)Nc1ccc(F)cc1,0,-3,19,2,-4,-2,.,.
NNC(=O)Cn1c2ccccc2c2ccccc21,2,3,-2,14*,2,-4,8,3
O=c1cc(-c2ccc(O)cc2)oc2c([C@@H]3O[C@H](CO)[C@@H](O)[C@H](O)[C@H]3O)c(O)c([C@@H]3O[C@H](CO)[C@@H](O)[C@H](O)[C@H]3O)c(O)c12,-1,-3,-4,-2,5,1,.,.
CCOc1cccc(C=NNc2nc(=O)cc(C(=O)OC)s2)c1O,3,1,0,-4,3,6,.,.
CN(c1ccccc1)S(=O)(=O)c1ccc(Cl)c(C(=O)Nc2nc3ccccc3[nH]2)c1,3,-3,0,-4,-9,1,.,.
COC(=O)C1=C(C)N(Cc2ccccc2C(F)(F)F)C(=NCc2ccc(OC)cc2)NC1CCc1ccccc1 (centres undefined),6,-3,-1,-3,-1,5,.,.
C=C(C)C(=O)Nc1cccc(C2=NOC3(C2)C[C@@H](C(N)=O)N(C(=O)CC(c2ccccc2)c2ccccc2)C3)c1 (some centres undefined),-9,3,63*,26*,2,-2,60*,42*
C/C=C/C(=O)Nc1cccc(C2=NOC3(C2)C[C@@H](C(N)=O)N(C(=O)c2cc([N+](=O)[O-])cc([N+](=O)[O-])c2)C3)c1 (some centres undefined),-8,-1,3,16*,6,6,2,3
O=C(OCc1cc(=O)n2c(n1)sc1ccccc12)c1cccc(O)c1,0,3,16,13*,10,6,21*,18*
COc1ccc(C(=O)OCC(=O)c2c[nH]c3ccccc23)cc1OC,14,0,22*,14*,3,6,5,2
COC(=O)c1cc(Br)c(=O)n(-c2nccs2)c1,-4,-1,-2,3,1,-6,.,.
CCc1nnc(NC(=O)CN2CCN(Cc3ccccc3Cl)CC2)s1,0,5,20,17*,16,6,8,6
